Screening results deposited in PubChem by several laboratories.
HDAC3 inh: blocks human histone deacetylase 3 | O15379 | recombinant HDAC3, fluorogenic peptide/trypsin coupled, fluorescence | inhibition, % at 8.3 µM | actives 0.15% (n = 320,000) | AID 2718; in the data active = inhibition above about 26%, passing the limit was not always enough; inconclusive = no clear call, values can overlap the other calls
LANA-H2B inh: blocks KSHV LANA binding to histone H2A/H2B | Q9QR71 | cell-free LANA-H2A/H2B peptide, fluorescence polarization | inhibition, % (test concentration not listed) | actives 0.6% (n = 320,000); in the data active = inhibition mostly above about 10%, no sharp cut-off; inactive = mostly below about 6.7%
Target sequence (Q9QR71 whole entry, looked up): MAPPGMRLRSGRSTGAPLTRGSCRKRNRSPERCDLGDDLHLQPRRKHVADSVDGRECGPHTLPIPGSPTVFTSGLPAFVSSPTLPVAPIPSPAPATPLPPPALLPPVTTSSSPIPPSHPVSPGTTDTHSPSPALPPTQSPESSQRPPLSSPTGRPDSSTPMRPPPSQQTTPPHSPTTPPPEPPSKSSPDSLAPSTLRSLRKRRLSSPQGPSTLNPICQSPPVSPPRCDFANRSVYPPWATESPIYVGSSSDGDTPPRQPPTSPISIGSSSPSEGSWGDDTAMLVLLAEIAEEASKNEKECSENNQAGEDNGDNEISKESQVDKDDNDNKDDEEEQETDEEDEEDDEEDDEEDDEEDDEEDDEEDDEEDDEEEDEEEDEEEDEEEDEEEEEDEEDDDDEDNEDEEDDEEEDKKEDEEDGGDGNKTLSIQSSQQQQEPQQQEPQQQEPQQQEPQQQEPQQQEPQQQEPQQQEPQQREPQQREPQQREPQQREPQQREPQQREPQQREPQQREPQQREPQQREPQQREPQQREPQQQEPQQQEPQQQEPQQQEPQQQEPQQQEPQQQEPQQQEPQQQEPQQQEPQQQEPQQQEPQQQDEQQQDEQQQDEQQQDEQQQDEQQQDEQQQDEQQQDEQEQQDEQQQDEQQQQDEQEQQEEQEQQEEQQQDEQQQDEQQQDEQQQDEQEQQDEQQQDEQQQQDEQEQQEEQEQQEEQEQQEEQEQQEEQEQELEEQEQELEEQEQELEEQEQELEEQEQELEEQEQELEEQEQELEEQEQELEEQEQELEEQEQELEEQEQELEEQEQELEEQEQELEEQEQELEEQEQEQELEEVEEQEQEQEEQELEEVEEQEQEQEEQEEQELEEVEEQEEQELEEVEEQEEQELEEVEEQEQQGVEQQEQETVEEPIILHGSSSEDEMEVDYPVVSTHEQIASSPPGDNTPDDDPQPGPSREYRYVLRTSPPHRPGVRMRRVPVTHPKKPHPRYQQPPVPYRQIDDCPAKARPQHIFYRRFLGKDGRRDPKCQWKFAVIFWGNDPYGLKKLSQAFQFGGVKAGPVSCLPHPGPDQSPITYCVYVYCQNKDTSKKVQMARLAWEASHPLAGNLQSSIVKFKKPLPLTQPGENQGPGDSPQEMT
RanGTP-Impb inh: inhibitors of RanGTP-importin-beta interaction, primary screen, biochemical, FRET, CFP-Ran, YFP-importin-beta, homogeneous; inhibition, % (test concentration not listed); actives 1.1% (n = 300,000); cell-free CFP-Ran/YFP-importin-beta FRET ratio; AID 2216;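 active = more than half of the replicate wells show a fall in the fluorescence ratio signal beyond about 16%, limit read from the data, passing the limit was not always enough; inconclusive = exactly half of the replicate wells pass the set limit; inactive = fewer than half of replicates pass the limit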
Runt-SMMHC FRET: blocks binding of human RUNX1 Runt domain to CBFb-SMMHC | Q01196+Q13951 | actives 0.74% (n = 220,000) | Cerulean-Runt/Venus-CBFb-SMMHC FRET ratio 530/480, 1 h | inhibition, % at 20 µM;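 active = mean inhibition across duplicate retests at 20 µM reaching about 50%, limit read from the data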;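 also: inhibitors lower the FRET ratio by blocking Runt binding to CBFb-SMMHC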
Runt-CBFb FRET: blocks binding of human RUNX1 Runt domain to CBFb | AID 1496 | inhibition, % at 20 µM | actives 0.46% (n = 220,000) | Q01196+Q13951 | Cerulean-Runt/Venus-CBFb FRET ratio 530/480, 1 h;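 active = inhibition over about 50% at 20 µM in the single-dose screen, limit read from the data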
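Reagent – Venus-CBFb binding partner, 100 nM · Assay system – Cerulean-tagged RUNX1 Runt domain (FRET donor) fusion protein · Input – 100 nM per protein · Incubation – two 1 h room-temperature incubations shielded from light · Measured by – FRET fluorescence · Medium – Tris buffer pH 7.5 with salts and BSA · Benchmarks – unlabeled CBFb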
CaV13 ICDI inh: Primary screen for inhibitors of IQ motif and Ca2+-dependent inactivation inhibitor domain binding in CACNA1D, Förster resonance energy transfer in living cells, …. actives 0.098% (n = 340,000). inhibition, % at 12.3 µM. HEK cells, CFP/YFP FRET ICDI-IQ, plate reader, 10 min; percent FRET-ratio fall versus neutral wells. AID 743397;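 active = mean replicate inhibition of at least 30% and at least 1% of replicates passing that level; inconclusive = only one of the two criteria is met; inactive = neither criterion is met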
Of the large screens only hits and unclear results are named; the others gave an inactive call. Sampled rows, rich in hits. Any-hit rate of the full collection: about 1.9%.

CCN(CC(=O)Nc1c(F)cccc1F)C(=O)C1CC1C (stereo not given)	none (no result: Runt-SMMHC FRET, Runt-CBFb FRET)
Cc1cc(NC(=O)CSc2nnc(-c3ccco3)n2Cc2ccccc2)no1	none (no result: CaV13 ICDI inh)
O=C(O)c1cc(S(=O)(=O)O)cc(Nc2c3ccccc3nc3ccccc23)c1O	RanGTP-Impb inh 102 (no result: Runt-SMMHC FRET, Runt-CBFb FRET)
CCOC(=O)[C@H]1[C@H]2COc3ccc(Cl)cc3[C@@H]2N2C(=O)c3cc(Br)ccc3NC(=O)[C@@]12C	LANA-H2B inh 17 (no result: RanGTP-Impb inh, Runt-SMMHC FRET, Runt-CBFb FRET)
O=C1C=C(c2ccc3ccccc3c2)C[C@@H](c2ccc(F)cc2)C1	LANA-H2B inh 21.3 (no result: RanGTP-Impb inh, Runt-SMMHC FRET, Runt-CBFb FRET)
CN(C(=O)c1sc2nc(N3CCOCC3)c3c(c2c1N)CCCC3)c1ccccc1	none
Cc1ccc(CNc2nc(C)nc3sc4c(c23)CCC4)cc1	RanGTP-Impb inh 25.5
CC(C)CCC1(CCNC(=O)c2cccs2)CCOC(C)(C)C1 (stereo not given)	none
COc1ccc(C(=O)NCc2cc(C)nc3ccccc23)cc1	HDAC3 inh inconclusive
COc1ccc(S(=O)(=O)NCC(c2cccnc2)N2CCN(Cc3ccccc3)CC2)cc1 (stereo not given)	none (no result: Runt-SMMHC FRET, Runt-CBFb FRET)
Cc1cc(N)ccc1NC(=O)CN1CCOCC1	none (no result: Runt-SMMHC FRET, Runt-CBFb FRET)
C=CCn1c(=O)c(C#N)cc2c(=O)n3ccccc3nc21	RanGTP-Impb inh 75, Runt-SMMHC FRET 79 (no result: CaV13 ICDI inh)
Nc1nonc1C(=O)NCCNCc1ccccc1OCc1ccc(F)cc1	RanGTP-Impb inh 18
CCOCCCNC(=S)N1CCCN(c2nc3cc(C)ccc3cc2C#N)CC1	Runt-SMMHC FRET 76
Cc1csc(NC(=O)C2CCC(C)(C(=O)O)C2(C)C)n1 (stereo not given)	none
CCCC(=O)Nc1nc2ccc(OC)cc2s1	none
CNc1nc2c(N)ncnc2n1[C@H]1O[C@@H](CO)[C@H](O)[C@@H]1O	none (no result: Runt-SMMHC FRET, Runt-CBFb FRET)
Cn1nc(-c2ccc(Cl)cc2)c2cc(C(=O)N3CCN(c4ccccn4)CC3)sc21	none (no result: CaV13 ICDI inh)
Cc1cccc2c1CCCC2=O	none (no result: HDAC3 inh, LANA-H2B inh, RanGTP-Impb inh, Runt-SMMHC FRET, Runt-CBFb FRET)
COc1ccc(N2C(=O)CCC(C(=O)O)C2c2ccc(F)cc2)cc1 (stereo not given)	none
CCCCn1c(=O)nc2n(-c3ccc(Cl)cc3)c3ccccc3cc-2c1=O	RanGTP-Impb inh 59, Runt-SMMHC FRET 82, Runt-CBFb FRET 103 (no result: HDAC3 inh, LANA-H2B inh)
CC(C)OCCCn1c(=NC(=O)c2cccs2)c(C#N)cc2c(=O)n3ccccc3nc21	RanGTP-Impb inh 103, Runt-SMMHC FRET 81, Runt-CBFb FRET 77
CCOC(=O)C1(Cc2cccc(OC)c2)CCN(Cc2cccn2-c2nccs2)CC1	RanGTP-Impb inh inconclusive
CCOC(=O)N1CCN(c2ccccc2O)CC1	none
CN(CC(=O)Nc1c(Cl)cccc1Cl)C(=O)c1ccc(NS(=O)(=O)c2ccc3[nH]c(=O)[nH]c3c2)cc1	none (no result: HDAC3 inh, LANA-H2B inh, RanGTP-Impb inh, Runt-SMMHC FRET, Runt-CBFb FRET)
COc1ccc(-c2cc(=O)oc3cc(OCC(=O)NCCN4CCOCC4)ccc23)cc1	LANA-H2B inh 16 (no result: Runt-SMMHC FRET, Runt-CBFb FRET)
O=C(NNc1c2ccccc2nc2ccccc12)c1cccc(O)c1	RanGTP-Impb inh inconclusive
CCCC(=O)NC(Nc1ccccc1F)C(Cl)(Cl)Cl (stereo not given)	Runt-CBFb FRET 67.0 (no result: CaV13 ICDI inh)
CCCCN(CCCC)c1nc2ccccc2nc1C(C#N)C(=O)NCCCOC (stereo not given)	LANA-H2B inh 27.2, RanGTP-Impb inh 31.6 (no result: CaV13 ICDI inh)
N#Cc1c(NC(=O)c2ccccc2Cl)n(Cc2ccccc2)c2nc3ccccc3nc12	Runt-SMMHC FRET 111 (no result: RanGTP-Impb inh)
Fc1ccc(CN2C3=NCCCN3c3ccccc32)cc1	LANA-H2B inh 59
COc1ccc(CCNC(=O)c2cc(C)oc2C)cc1	LANA-H2B inh 14 (no result: Runt-SMMHC FRET, Runt-CBFb FRET, CaV13 ICDI inh)
COC(=O)c1c(N)n(CCCN2CCOCC2)c2nc3ccccc3nc12	RanGTP-Impb inh 20.7, Runt-SMMHC FRET 129.6, Runt-CBFb FRET 65.9
COc1ccc(OCC(=O)NCCCNC(=O)COc2ccc(OC)cc2)cc1	LANA-H2B inh 11 (no result: RanGTP-Impb inh, Runt-SMMHC FRET, Runt-CBFb FRET)
O=C(Oc1ccc(/C=N/O)cc1)c1ccccc1Cl	none
